The target of assay [1] is T1, Alpha-1A adrenergic receptor (Rattus norvegicus) (UniProt P43140).
T1 sequence (whole entry): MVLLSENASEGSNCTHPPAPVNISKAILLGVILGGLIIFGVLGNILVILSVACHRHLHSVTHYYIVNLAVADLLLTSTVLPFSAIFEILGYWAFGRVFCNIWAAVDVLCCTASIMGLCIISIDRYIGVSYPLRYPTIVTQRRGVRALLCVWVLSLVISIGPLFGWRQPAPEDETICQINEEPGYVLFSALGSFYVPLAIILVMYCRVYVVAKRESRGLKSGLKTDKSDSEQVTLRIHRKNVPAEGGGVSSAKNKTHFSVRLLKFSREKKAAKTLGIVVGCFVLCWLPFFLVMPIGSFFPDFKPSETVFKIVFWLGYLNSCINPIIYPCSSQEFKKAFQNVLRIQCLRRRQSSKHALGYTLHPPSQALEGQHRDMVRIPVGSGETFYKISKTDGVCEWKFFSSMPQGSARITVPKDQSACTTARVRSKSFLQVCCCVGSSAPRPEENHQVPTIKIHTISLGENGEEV
Put plainly: Percent response towards alpha 1A adrenergic receptor in rat vas deferens using phenylephrine as control agonist. The class given is functional, tissue-based.

Assay [2] deals with T2, Alpha-1A adrenergic receptor (Bos taurus, UniProt P18130).
T2 sequence (P18130 whole entry): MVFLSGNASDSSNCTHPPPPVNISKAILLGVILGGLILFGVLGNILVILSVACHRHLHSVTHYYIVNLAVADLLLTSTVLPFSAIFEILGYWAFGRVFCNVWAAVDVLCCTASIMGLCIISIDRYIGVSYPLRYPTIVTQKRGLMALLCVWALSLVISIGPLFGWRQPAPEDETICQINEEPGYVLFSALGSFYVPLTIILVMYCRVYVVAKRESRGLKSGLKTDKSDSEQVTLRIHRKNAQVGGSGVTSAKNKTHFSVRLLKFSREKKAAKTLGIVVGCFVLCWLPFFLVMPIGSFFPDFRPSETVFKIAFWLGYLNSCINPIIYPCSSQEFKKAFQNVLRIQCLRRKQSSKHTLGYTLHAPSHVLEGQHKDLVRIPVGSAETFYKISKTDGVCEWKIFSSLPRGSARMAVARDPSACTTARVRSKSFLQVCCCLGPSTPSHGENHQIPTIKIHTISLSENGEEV
Description: Binding affinity towards bovine clonal Alpha-1A adrenergic receptor. A digest of the protocol:
(§1)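 Radioligand binding to cloned receptors: bovine α1a for line 1 and rat α1d for line 2.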

Assay [3] concerns the target T3, Alpha-1B adrenergic receptor (Mesocricetus auratus, UniProt P18841).
T3 sequence (P18841 whole entry): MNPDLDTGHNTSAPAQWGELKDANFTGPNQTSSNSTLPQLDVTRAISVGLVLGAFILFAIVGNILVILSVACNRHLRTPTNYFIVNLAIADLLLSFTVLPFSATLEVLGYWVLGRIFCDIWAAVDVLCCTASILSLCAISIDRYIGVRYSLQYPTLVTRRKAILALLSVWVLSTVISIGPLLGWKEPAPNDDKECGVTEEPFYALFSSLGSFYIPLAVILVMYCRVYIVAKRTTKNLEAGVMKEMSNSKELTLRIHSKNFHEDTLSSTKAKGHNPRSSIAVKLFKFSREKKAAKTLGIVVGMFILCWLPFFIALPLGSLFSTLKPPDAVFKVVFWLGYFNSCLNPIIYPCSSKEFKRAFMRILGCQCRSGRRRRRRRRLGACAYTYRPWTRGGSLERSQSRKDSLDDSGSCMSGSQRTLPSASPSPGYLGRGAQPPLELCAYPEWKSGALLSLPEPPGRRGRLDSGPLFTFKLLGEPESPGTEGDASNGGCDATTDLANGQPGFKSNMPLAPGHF
Put plainly: Binding affinity towards hamster clonal Alpha-1B adrenergic receptor. The class given is single protein.

For assay [4], the target named is T4, Alpha-1D adrenergic receptor (Rattus norvegicus) (UniProt P23944).
T4 sequence (whole entry): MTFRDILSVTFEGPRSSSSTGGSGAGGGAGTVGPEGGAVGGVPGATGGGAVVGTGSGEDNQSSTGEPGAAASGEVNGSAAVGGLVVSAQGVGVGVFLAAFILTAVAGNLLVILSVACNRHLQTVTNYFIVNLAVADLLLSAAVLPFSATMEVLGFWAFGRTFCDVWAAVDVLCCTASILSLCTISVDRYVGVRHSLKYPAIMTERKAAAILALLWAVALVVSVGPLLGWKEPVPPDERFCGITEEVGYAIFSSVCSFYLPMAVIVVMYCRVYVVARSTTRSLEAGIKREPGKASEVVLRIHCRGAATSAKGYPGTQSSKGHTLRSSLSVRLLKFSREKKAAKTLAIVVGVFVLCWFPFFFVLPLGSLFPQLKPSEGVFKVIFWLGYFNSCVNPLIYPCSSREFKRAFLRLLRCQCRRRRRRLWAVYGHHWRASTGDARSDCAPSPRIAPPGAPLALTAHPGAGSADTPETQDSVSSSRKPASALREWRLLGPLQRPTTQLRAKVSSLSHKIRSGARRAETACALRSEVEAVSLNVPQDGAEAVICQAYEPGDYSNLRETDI
Description: Percent response towards alpha 1D adrenergic receptor in rat aorta using phenylephrine as control agonist. The class given is functional, tissue-based.

In assay [5] the target is T5, Alpha-1A adrenergic receptor (Homo sapiens) (UniProt P35348).
T5 sequence (whole entry): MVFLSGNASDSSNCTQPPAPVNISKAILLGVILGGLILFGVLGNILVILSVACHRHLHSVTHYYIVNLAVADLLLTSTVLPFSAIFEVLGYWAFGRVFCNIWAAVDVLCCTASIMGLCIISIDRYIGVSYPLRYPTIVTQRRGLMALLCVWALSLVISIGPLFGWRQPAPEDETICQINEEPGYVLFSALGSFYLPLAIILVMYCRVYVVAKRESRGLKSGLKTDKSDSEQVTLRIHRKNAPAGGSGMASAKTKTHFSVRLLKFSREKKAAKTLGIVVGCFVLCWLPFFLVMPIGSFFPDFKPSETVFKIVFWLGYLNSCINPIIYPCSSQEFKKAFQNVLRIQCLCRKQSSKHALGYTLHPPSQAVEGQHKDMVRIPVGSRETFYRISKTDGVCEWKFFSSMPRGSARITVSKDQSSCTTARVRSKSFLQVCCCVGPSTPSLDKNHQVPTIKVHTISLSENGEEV
Put plainly: Percent response towards alpha 1A adrenergic receptor in canine prostate using phenylephrine as control agonist. The class given is functional, tissue-based. As to conditions: Canis lupus familiaris; Prostate gland; target entry is the homologue from another species.

Assay [6] concerns the target T6, Alpha-1B adrenergic receptor (Rattus norvegicus, UniProt P15823).
T6 sequence (P15823 whole entry): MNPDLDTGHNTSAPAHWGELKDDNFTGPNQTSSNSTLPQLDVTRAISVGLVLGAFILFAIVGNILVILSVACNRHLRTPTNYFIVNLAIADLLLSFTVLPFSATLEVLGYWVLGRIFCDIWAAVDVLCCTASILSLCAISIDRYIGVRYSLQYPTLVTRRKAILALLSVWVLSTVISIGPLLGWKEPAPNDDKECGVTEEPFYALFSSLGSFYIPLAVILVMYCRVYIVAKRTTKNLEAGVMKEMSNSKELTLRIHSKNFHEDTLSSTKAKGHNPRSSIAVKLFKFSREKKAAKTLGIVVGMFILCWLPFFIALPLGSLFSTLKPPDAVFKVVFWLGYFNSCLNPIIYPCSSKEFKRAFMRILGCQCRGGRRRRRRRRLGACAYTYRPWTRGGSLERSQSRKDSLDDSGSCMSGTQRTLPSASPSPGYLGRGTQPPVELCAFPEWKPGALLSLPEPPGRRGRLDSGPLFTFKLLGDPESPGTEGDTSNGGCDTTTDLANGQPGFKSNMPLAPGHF
Put plainly: In vitro agonist potency towards Alpha-1B adrenergic receptor in rat spleen. The class given is functional, tissue-based.

Assay [7] has as its target T7, Alpha-1D adrenergic receptor (Rattus norvegicus, UniProt P23944).
T7 sequence (P23944 whole entry): T4 sequence (whole entry)
Description: In vitro agonist potency towards Alpha-1D adrenergic receptor in rat aorta. The class given is functional, tissue-based.

Assay [8] has as its target T7, Alpha-1D adrenergic receptor. Put plainly: Binding affinity towards rat clonal Alpha-1D adrenergic receptor. In short, it runs like this: as §1

The record followed here is ChEMBL document CHEMBL1129439, “Synthesis and in vitro characterization of N-[5-(4,5-dihydro-1H-imidazol-2-yl)-2-hydroxy-5,6,7,8- tetrahydronaphthalen-1-yl]methanesulfonamide and its enantiomers: a novel selective alpha 1A receptor agonist” (J Med Chem, 1996).

The structures appear in SMILES notation.

On to `NCC(O)c1ccc(O)c(O)c1` (single isomer, unassigned) [NOREPINEPHRINE], for which the maximal response (Emax) in assay [1] is 105%; in assay [4], 113%; in assay [5], 117%. The Ki in assay [2] was 447 nM; in assay [3], 263 nM.
As to `CS(=O)(=O)Nc1c(O)ccc2c1CCC[C@@H]2C1=NCCN1`, the Emax in assay [1] is 45%; in assay [5] it was 24%. The inhibition constant Ki in assay [2] is 1450 nM; in assay [3] it was 17400 nM; in assay [8], 2950 nM. The EC50 in assay [6] and in assay [7] was over 100000 nM in each case.
On to `Cc1cc(C(C)(C)C)c(O)c(C)c1CC1=NCCN1` [OXYMETAZOLINE], for which the figures for the maximal response (Emax) in assay [1], in assay [4] and in assay [5] were 80%, 83% and 71%, respectively. Also, the Ki in assay [2] is 13.2 nM.
For `CNC[C@H](O)c1cccc(O)c1` [PHENYLEPHRINE], in that order: 100%, 100%, 100% and 933 nM.
Take `CS(=O)(=O)Nc1c(O)ccc2c1CCCC2C1=NCCN1` (stereo not given): the values for the Emax in assay [1], in assay [4] and in assay [5] were 108%, 100% and 91%, respectively. Also, the Ki is 30.2 nM in assay [2], 2090 nM in assay [3] and 1350 nM in assay [8]. This compound also gave an EC50 in assay [7] of 2570 nM.
Regarding `CS(=O)(=O)Nc1c(O)ccc2c1CCC[C@H]2C1=NCCN1`, the values for the Emax in assay [1], in assay [4] and in assay [5] were 78%, 103% and 63%, respectively. For the same compound, the Ki in assay [2] is 17.4 nM; in assay [3], 2820 nM; in assay [8], 1020 nM. The EC50 was 186 nM in assay [6] and 1020 nM in assay [7].

Broadly, the Emax is the greatest response seen or fitted, relative to the assay's reference. One may read the Ki as a dissociation constant, usually derived from enzyme kinetics or from competition with a known ligand. Read a high Ki as weaker binding. By EC50 is commonly meant the concentration that produces a half-maximal response. Read a high EC50 as a need for much substance.
